Screening results from PubChem BioAssay.
Hits are enriched below; roughly 2.1% of the tested compounds scored in any of these assays.
SMARCA2 activ: SMARCA2 function activation, primary screen; MG213 cells, MMTV-luciferase reporter, dexamethasone, overnight; activation, % at 9.1 µM; 1% of 370,000 active; AID 652017; in the data active = activation above about 7.8%;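 also: 0% = vehicle wells and 100% = reference activator wells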
MC4R antag cAMP: human MC4R antagonism in cAMP assay; MC4R-expressing cells, MTII-stimulated cAMP, LANCE TR-FRET; 0.48% of 360,000 active; inhibition, % at 6.5 µM; AID 540295; P32245;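 active = inhibition above its plate's cutoff, the mean of tested wells on that plate plus 3 SD, cut at about 29% in these data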;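 also: 0% = Melanotan II alone and 100% = Melanotan II plus saturating MCL0020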
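System: U2OS-MC4R stable cell line; Technique: Eu-cAMP/anti-cAMP TR-FRET, emission 671 nm; Repeats: single well per compound; Also added: Melanotan II; Dosing: one concentration, 6.5 µM nominal; Schedule: 30-min compound, 1-h challenge, 1-h detection, room temperature.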
MC4R ag barr: agonists of human melanocortin 4 receptor (MC4R) beta-arrestin. P32245. U2OS MC4R beta-arrestin complementation, luminescence; percent of melanotan II response, DMSO zero. activation, % at 8.9 µM. 0.98% of 360,000 active;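 active = activation above a per-plate cutoff, the mean activation of sample wells on that plate plus 3 SD, cut at about 8% in these data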
F508del corr: correctors of CFTR F508del function in bronchial epithelial cells | CFBE cells, YFP halide quenching; stimulated with forskolin plus potentiator P3; % fluorescence drop versus neutral controls | activity (quench increase), % at 7.58 µM | 0.36% of 350,000 active;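 active = mean added fluorescence quench of at least 8% versus neutral control, with both replicates also reaching 8%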;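 also: cells transiently co-express mutant CFTR-F508del with the halide-sensitive YFP; corrector assay measuring rescue of mutant channel to the surface after 24 h compound exposure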
MC4R barr conf: human MC4R beta-arrestin agonism confirmation; shares compounds with MC4R ag barr; U2OS MC4R beta-arrestin recruitment, luminescence; scaled DMSO 0%, Melanotan II 100%; activation, % at 8.9 µM; 31% of 2,400 active; AID 602192;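 active = mean activation across replicates above the hit cutoff set in the earlier primary screen, cut at about 8% in these data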
MOR DOR agonist: activates mu-delta opioid heterodimer, MC4R agonist counter-screen; shares compounds with MC4R ag barr; U2OS PathHunter beta-arrestin, beta-gal luminescence; percent of deltorphin B response, DMSO zero; activation, % at 9.2 µM; 5.8% of 2,400 active;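 active = mean activation across replicates exceeds the hit threshold derived in the earlier primary screen, cut at about 18% in these data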;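 also: 100% = deltorphin B at 0.9 µM final and 0% = DMSO alone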
Target sequence (P35372 whole entry, looked up): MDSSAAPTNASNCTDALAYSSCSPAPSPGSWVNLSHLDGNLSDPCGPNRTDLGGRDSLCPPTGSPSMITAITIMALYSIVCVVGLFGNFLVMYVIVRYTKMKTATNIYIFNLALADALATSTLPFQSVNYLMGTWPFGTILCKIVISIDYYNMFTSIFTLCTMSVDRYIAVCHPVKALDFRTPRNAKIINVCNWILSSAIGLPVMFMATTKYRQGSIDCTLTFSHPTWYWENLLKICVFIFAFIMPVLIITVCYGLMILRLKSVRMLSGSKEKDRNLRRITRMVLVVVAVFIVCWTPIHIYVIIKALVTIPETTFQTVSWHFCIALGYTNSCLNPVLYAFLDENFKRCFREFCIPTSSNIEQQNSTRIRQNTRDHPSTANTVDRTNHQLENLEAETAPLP
Target sequence (P41143 whole entry, looked up): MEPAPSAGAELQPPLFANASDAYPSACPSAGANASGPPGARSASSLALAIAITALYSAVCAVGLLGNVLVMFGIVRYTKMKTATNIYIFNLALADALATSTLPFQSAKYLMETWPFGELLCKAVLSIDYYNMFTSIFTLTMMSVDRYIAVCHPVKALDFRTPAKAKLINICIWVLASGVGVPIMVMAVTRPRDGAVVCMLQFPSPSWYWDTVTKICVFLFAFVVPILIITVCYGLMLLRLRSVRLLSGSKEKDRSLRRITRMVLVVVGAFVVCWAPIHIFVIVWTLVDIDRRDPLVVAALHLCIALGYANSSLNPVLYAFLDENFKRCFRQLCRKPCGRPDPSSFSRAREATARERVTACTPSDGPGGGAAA
The depositor's hits bear a star; . = not tested or not shown.

SMILES | SMARCA2 activ | MC4R antag cAMP | MC4R ag barr | F508del corr | MC4R barr conf | MOR DOR agonist
C[C@@H]1CCCCO[C@@H](CN(C)Cc2ccc(C(=O)O)cc2)[C@@H](C)CN([C@@H](C)CO)C(=O)c2cc(NC(=O)Nc3ccc4c(c3)OCO4)ccc2O1 | . | . | . | -1 | . | .
Cc1cccc(C)c1NC(=O)CNC(=O)Cc1c[nH]c2ccccc12 | -3 | 2 | -3 | 2 | . | .
COc1ccccc1COCC(O)CNCCc1ccc(C(F)(F)F)cc1 (configuration not stated) | -3 | 16 | 11* | -2 | 8 | 9
Cc1c(C(=O)Nc2ccc(-c3nnc4n3CCCCC4)cc2)oc2c1ccc1ccccc12 | -4 | 13 | 11* | . | 6 | 3
CCc1nonc1NC(=O)c1oc2cc(C)c(C)cc2c1C | 2 | 1 | 12* | 1 | 2 | 6
COc1cc2nc(CN3CCN(S(=O)(=O)c4ccccc4C(F)(F)F)CC3)[nH]c(=O)c2cc1OC | -8 | 13 | -2 | -2 | . | .
C[C@@H]1CN([C@H](C)CO)C(=O)Cc2cc(NC(=O)C3CC3)ccc2O[C@@H]1CN(C)S(=O)(=O)c1ccccc1 | . | . | . | -3 | . | .
COc1cc(SC#N)ccc1N=Cc1c(C)[nH]n(-c2ccc(C)c(C)c2)c1=O | -2 | 4 | 12* | . | 9.3* | 15
CC(C)CSc1nc2c(c(=O)[nH]c(=O)n2C)n1CC(O)COc1cccc2ccccc12 (configuration not stated) | -1 | 7 | 14* | . | 3 | 5
Cc1ccc(S(=O)(=O)Nc2ccc3c(c2)C(=O)N([C@H](C)CO)C[C@@H](C)[C@@H](CN(C)CC2CCCCC2)OCCCC[C@@H](C)O3)cc1 | . | . | . | 0 | . | .
CC(C)(C)C1CCC(CN2C(Nc3ccccc3)=NC[C@@H]2Cc2ccccc2)CC1 (some centres not stated) | 1 | 1 | 14* | 3 | 11* | 16
CC(C)C(=O)Nc1ccc2c(c1)C(=O)N(C)[C@@H]1CC[C@@H](CC(=O)O)O[C@H]1CO2 | . | . | . | -1 | . | .
O=C(Nc1ccc(F)cc1F)c1c(C(F)(F)F)ccnc1Oc1cccc(C(F)(F)F)c1 | 2 | -2 | 20* | 1 | 1 | 4
COc1ccc(CCC(C)NCc2ccc(Cl)c(Cl)c2)cc1 (configuration not stated) | -1 | -4 | 2 | -2 | . | .
COc1ccc(Cn2c(SCc3cc(C)ccc3C)nc3cc(OC)c(OC)cc3c2=N)cc1 | -3 | 10 | 21* | . | 7 | 20*
O=C(N[C@@H]1CC[C@@H](CCNS(=O)(=O)c2cccc(Cl)c2)O[C@H]1CO)c1ccc(F)cc1 | . | . | . | -1 | . | .
C[C@@H]1CN([C@@H](C)CO)C(=O)c2cc(NC(=O)Nc3ccc(F)cc3)ccc2O[C@H]1CN(C)C(=O)Nc1ccccc1 | . | . | . | 1 | . | .
CCc1c(C(=O)Nc2ccc(OC)cc2)[nH]c(C)c1C(C)=O | 1 | -4 | -3 | . | . | .
O=C(NCc1nc(-c2ccc(C(F)(F)F)cc2)no1)Nc1ccc(OC(F)(F)F)cc1 | -3 | 3 | 11* | 1 | 5 | 2
Cc1ccccc1OCc1nnc(SCC(=O)Nc2ccc3nc(SCC(=O)Nc4ccccc4)sc3c2)n1C | -1 | -1 | 18* | . | 6 | 5
COc1cccc(CC2(CO)CCCN(Cc3[nH]c4ccc(C)cc4c3C)C2)c1 (configuration not stated) | -3 | 2 | 11* | -2 | 19* | 14
COc1cc(C(=O)O/N=C2/C=C(C)C(=O)C=C2C)cc(OC)c1OC | 0 | 13 | -1 | . | . | .
CC(C)(C)c1cc(-c2ccco2)c(C#N)c(SCC#N)n1 | 0 | 13 | 19* | . | 1 | 7
CN(C)CC(=O)N[C@@H]1CC[C@H](CCn2cc(C3CC3)nn2)O[C@H]1CO | . | . | . | 0 | . | .
C[C@@H]1CCCCO[C@@H](CN(C)CC2CC2)[C@H](C)CN([C@@H](C)CO)C(=O)c2cc(NS(C)(=O)=O)ccc2O1 | . | . | . | 1 | . | .
SMILES | SMARCA2 activ | MC4R antag cAMP | MC4R ag barr | F508del corr | MC4R barr conf | MOR DOR agonist
O=[N+]([O-])c1ccc(Cl)c(-c2ccc(/C=N/c3c(-c4ccco4)nc4ccccn34)o2)c1 | -2 | 7 | 2 | . | . | .
O=C(NCc1ccco1)c1cc(-c2ccc3c(c2)OCO3)on1 | 4 | 4 | 12* | . | 6 | 5
CC(=O)Nc1cc(-c2ccccc2)cn2c(-c3ccc(F)c(Cl)c3)cnc12 | -3 | -3 | 22* | 1 | 21* | 4
O=C(O)CN1C(=O)/C(=C\c2cc(Br)ccc2OCc2ccc(Cl)cc2Cl)SC1=S | . | 11 | 11* | . | 8 | 1
CO[C@@H]1CN(C)C(=O)c2cc(NC(=O)Nc3ccccc3)ccc2OC[C@H](C)N(C(=O)CC2CC2)C[C@@H]1C | . | . | . | 2 | . | .
CCCCCc1c2c(cc(O)c1C(=O)O)OC(=O)c1c(cc(OC)cc1C(=O)CCCC)O2 | . | 24 | 11* | . | 4 | 3
COc1ccc2c3c(n(C)c2c1)[C@H](CO)N(C(=O)C1CCOCC1)CC31CCN(C(=O)C2CCOCC2)CC1 | . | . | . | 2 | . | .
NC(CCc1ccccc1)c1csc(Nc2ccc(C(=O)c3ccccc3)cc2)n1 (configuration not stated) | -5 | 13 | 13* | 0 | 20* | 9
